Results: ChEMBL document CHEMBL1143313, “Synthesis of novel 4,6-di(substituted)amino-1,2-dihydro-1,3,5-triazine derivatives as topical antiseptic agents” (2009)

Assays:
Assay type in all cases: functional
Staphylococcus aureus [1] = assay: Antibacterial activity against methicillin-resistant Staphylococcus aureus 97-115 after 24 hrs
In short: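 Read-out is the minimal inhibitory concentration (MIC), taken after 24 h incubation with the test organism.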

Pseudomonas aeruginosa [2] = assay: Bactericidal activity against Pseudomonas aeruginosa PAO1 preincubated for 3 mins before addition of growth medium measured after 40 to 48 hrs
Staphylococcus aureus [3] = assay: Bactericidal activity against Staphylococcus aureus 209PJC preincubated for 5 mins before addition of growth medium measured after 40 to 48 hrs
Escherichia coli [4] = assay: Bactericidal activity against Escherichia coli NIHJ JC-2 preincubated for 1 min before addition of growth medium measured after 40 to 48 hrs
Staphylococcus aureus [5] = assay: Bactericidal activity against methicillin-resistant Staphylococcus aureus 97-115 preincubated for 1 min before addition of growth medium measured after 40 to 48 hrs
In short: (§1)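 Read-out is the minimal bactericidal concentration (MBC), taken after 1, 3 and 5 min contact of compound with the test organism.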

Pseudomonas aeruginosa [6] = assay: Bactericidal activity against Pseudomonas aeruginosa 12 preincubated for 3 mins before addition of growth medium measured after 40 to 48 hrs
Escherichia coli [7] = assay: Bactericidal activity against Escherichia coli NIHJ JC-2 preincubated for 3 mins before addition of growth medium measured after 40 to 48 hrs
Staphylococcus aureus [8] = assay: Bactericidal activity against Staphylococcus aureus 209PJC preincubated for 1 min before addition of growth medium measured after 40 to 48 hrs
Pseudomonas aeruginosa [9] = assay: Bactericidal activity against Pseudomonas aeruginosa PAO1 preincubated for 1 min before addition of growth medium measured after 40 to 48 hrs
Escherichia coli [10] = assay: Antibacterial activity against Escherichia coli NIHJ JC-2 after 24 hrs
In short: (§2)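 Value is the minimal inhibitory concentration (MIC) against the test organism, read after 24 h of incubation.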

Staphylococcus aureus [11] = assay: Bactericidal activity against methicillin-resistant Staphylococcus aureus 97-53 preincubated for 3 mins before addition of growth medium measured after 40 to 48 hrs; in short: as §1
Staphylococcus aureus [12] = assay: Bactericidal activity against methicillin-resistant Staphylococcus aureus KM 97-108 preincubated for 1 min before addition of growth medium measured after 40 to 48 hrs; in short: as §1
Staphylococcus aureus [13] = assay: Antibacterial activity against Staphylococcus aureus 209PJC after 24 hrs; in short: as §2
Escherichia coli [14] = assay: Bactericidal activity against Escherichia coli NIHJ JC-2 preincubated for 5 mins before addition of growth medium measured after 40 to 48 hrs
Staphylococcus aureus [15] = assay: Bactericidal activity against methicillin-resistant Staphylococcus aureus KM 97-108 preincubated for 3 mins before addition of growth medium measured after 40 to 48 hrs; in short: as §1
Staphylococcus aureus [16] = assay: Bactericidal activity against methicillin-resistant Staphylococcus aureus 97-115 preincubated for 3 mins before addition of growth medium measured after 40 to 48 hrs; in short: as §1
Staphylococcus aureus [17] = assay: Bactericidal activity against methicillin-resistant Staphylococcus aureus KM 97-108 preincubated for 5 mins before addition of growth medium measured after 40 to 48 hrs; in short: as §1
Enterococcus [18] = assay: Bactericidal activity against vancomycin-resistant Enterococcus 49 preincubated for 5 mins before addition of growth medium measured after 40 to 48 hrs; in short: as §1
Pseudomonas aeruginosa [19] = assay: Antibacterial activity against Pseudomonas aeruginosa PAO1; in short: as §2
Enterococcus [20] = assay: Bactericidal activity against vancomycin-resistant Enterococcus 49 preincubated for 1 min before addition of growth medium measured after 40 to 48 hrs; in short: as §1
Staphylococcus aureus [21] = assay: Bactericidal activity against methicillin-resistant Staphylococcus aureus 97-53 preincubated for 5 mins before addition of growth medium measured after 40 to 48 hrs; in short: as §1
Staphylococcus aureus [22] = assay: Bactericidal activity against methicillin-resistant Staphylococcus aureus 97-115 preincubated for 5 mins before addition of growth medium measured after 40 to 48 hrs; in short: as §1
Staphylococcus aureus [23] = assay: Bactericidal activity against methicillin-resistant Staphylococcus aureus 97-53 preincubated for 1 min before addition of growth medium measured after 40 to 48 hrs; in short: as §1
Pseudomonas aeruginosa [24] = assay: Bactericidal activity against Pseudomonas aeruginosa 12 preincubated for 1 min before addition of growth medium measured after 40 to 48 hrs
Pseudomonas aeruginosa [25] = assay: Bactericidal activity against Pseudomonas aeruginosa PAO1 preincubated for 5 mins before addition of growth medium measured after 40 to 48 hrs
Staphylococcus aureus [26] = assay: Bactericidal activity against Staphylococcus aureus 209PJC preincubated for 3 mins before addition of growth medium measured after 40 to 48 hrs
Pseudomonas aeruginosa [27] = assay: Bactericidal activity against Pseudomonas aeruginosa 12 preincubated for 5 mins before addition of growth medium measured after 40 to 48 hrs
Enterococcus [28] = assay: Bactericidal activity against vancomycin-resistant Enterococcus 49 preincubated for 3 mins before addition of growth medium measured after 40 to 48 hrs; in short: as §1

SMILES	MIC (Staphylococcus aureus [1])	MBC (Pseudomonas aeruginosa [2])	MBC (Staphylococcus aureus [3])	MBC (Escherichia coli [4])	MBC (Staphylococcus aureus [5])	MBC (Pseudomonas aeruginosa [6])	MBC (Escherichia coli [7])	MBC (Staphylococcus aureus [8])	MBC (Pseudomonas aeruginosa [9])	MIC (Escherichia coli [10])	MBC (Staphylococcus aureus [11])	MBC (Staphylococcus aureus [12])	MIC (Staphylococcus aureus [13])	MBC (Escherichia coli [14])	MBC (Staphylococcus aureus [15])	MBC (Staphylococcus aureus [16])	MIC (Pseudomonas aeruginosa [19])	MBC (Staphylococcus aureus [22])	MBC (Pseudomonas aeruginosa [25])	MBC (Staphylococcus aureus [26])	further results
CC(=O)O.CCCCCCCCNC1=NC(C)(C)NC(NCc2ccc(C)cc2)=N1	0.4 µg/mL	6.3 µg/mL	3.1 µg/mL	12.5 µg/mL	25 µg/mL	6.3 µg/mL	6.3 µg/mL	6.3 µg/mL	12.5 µg/mL	12.5 µg/mL	50 µg/mL	50 µg/mL	0.4 µg/mL	6.3 µg/mL	50 µg/mL	25 µg/mL	12.5 µg/mL	12.5 µg/mL	3.1 µg/mL	3.1 µg/mL	MBC (Staphylococcus aureus [17]): 25 µg/mL; MBC (Enterococcus [18]): 12.5 µg/mL; MBC (Enterococcus [20]): 25 µg/mL; MBC (Staphylococcus aureus [21]): 25 µg/mL; MBC (Staphylococcus aureus [23]): 50 µg/mL; MBC (Pseudomonas aeruginosa [24]): 6.3 µg/mL; MBC (Pseudomonas aeruginosa [27]): 3.1 µg/mL; MBC (Enterococcus [28]): 25 µg/mL
CC(=O)O.CCCCCCCCNC1=NC(C)(C)NC(NCCCCCC)=N1	0.8 µg/mL	3.1 µg/mL	6.3 µg/mL	12.5 µg/mL	12.5 µg/mL	3.1 µg/mL	6.3 µg/mL	12.5 µg/mL	6.3 µg/mL	12.5 µg/mL	25 µg/mL	50 µg/mL	0.8 µg/mL	6.3 µg/mL	25 µg/mL	6.3 µg/mL	50 µg/mL	6.3 µg/mL	1.6 µg/mL	6.3 µg/mL	MBC (Staphylococcus aureus [17]): 25 µg/mL; MBC (Enterococcus [18]): 12.5 µg/mL; MBC (Enterococcus [20]): 25 µg/mL; MBC (Staphylococcus aureus [21]): 25 µg/mL; MBC (Staphylococcus aureus [23]): 50 µg/mL; MBC (Pseudomonas aeruginosa [24]): 3.1 µg/mL; MBC (Pseudomonas aeruginosa [27]): 1.6 µg/mL; MBC (Enterococcus [28]): 25 µg/mL
N=C(NCCCCCCNC(=N)NC(=N)Nc1ccc(Cl)cc1)NC(=N)Nc1ccc(Cl)cc1.O=C(O)[C@H](O)[C@@H](O)[C@H](O)[C@H](O)CO	3.1 µg/mL	> 500 µg/mL	62.5 µg/mL	62.5 µg/mL	1000 µg/mL	31.3 µg/mL	31.3 µg/mL	62.5 µg/mL	> 500 µg/mL	1.6 µg/mL	250 µg/mL	500 µg/mL	0.2 µg/mL	15.6 µg/mL	500 µg/mL	250 µg/mL	50 µg/mL	125 µg/mL	> 500 µg/mL	62.5 µg/mL	MBC (Staphylococcus aureus [17]): 500 µg/mL; MBC (Enterococcus [18]): > 1000 µg/mL; MBC (Enterococcus [20]): > 1000 µg/mL; MBC (Staphylococcus aureus [21]): 250 µg/mL; MBC (Staphylococcus aureus [23]): 500 µg/mL; MBC (Pseudomonas aeruginosa [24]): 125 µg/mL; MBC (Pseudomonas aeruginosa [27]): 31.3 µg/mL; MBC (Enterococcus [28]): > 1000 µg/mL
CC(=O)O.CCCCCCCCNC1=NC(C)(C)NC(NCc2ccc(C(F)(F)F)cc2)=N1	0.8 µg/mL	6.3 µg/mL	6.3 µg/mL	3.1 µg/mL	6.3 µg/mL		3.1 µg/mL	12.5 µg/mL	12.5 µg/mL	50 µg/mL			0.4 µg/mL	3.1 µg/mL		6.3 µg/mL	25 µg/mL	6.3 µg/mL	6.3 µg/mL	6.3 µg/mL	
CC(=O)O.CCCCCCCCNC1=NC(C)(C)NC(NCc2ccc(Cl)cc2)=N1	0.8 µg/mL	1.6 µg/mL	3.1 µg/mL	3.1 µg/mL	6.3 µg/mL		1.6 µg/mL	3.1 µg/mL	6.3 µg/mL	25 µg/mL			0.8 µg/mL	1.6 µg/mL		6.3 µg/mL	25 µg/mL	6.3 µg/mL	1.6 µg/mL	3.1 µg/mL	
CC(=O)O.CCCCCCCCNC1=NC(C)(C)NC(NCCc2ccccc2)=N1	1.6 µg/mL	6.3 µg/mL	12.5 µg/mL	6.3 µg/mL	> 100 µg/mL		3.1 µg/mL	50 µg/mL	6.3 µg/mL	25 µg/mL			0.8 µg/mL	3.1 µg/mL		> 100 µg/mL	25 µg/mL	> 100 µg/mL	3.1 µg/mL	12.5 µg/mL	
